Experimental data published in ChEMBL document CHEMBL1122871, “Monocyclic pteridine analogues. Inhibition of Escherichia coli dihydropteroate synthase by 6-amino-5-nitrosoisocytosines” (J Med Chem, 1985).

Assays:
[1] = target: T1, Dihydropteroate synthase (Escherichia coli K-12, UniProt P0AC13); assay: (§1) In vitro inhibition of dihydropteroate synthase from Escherichia coli.; conditions: read-out: I50
T1 sequence (P0AC13 whole entry): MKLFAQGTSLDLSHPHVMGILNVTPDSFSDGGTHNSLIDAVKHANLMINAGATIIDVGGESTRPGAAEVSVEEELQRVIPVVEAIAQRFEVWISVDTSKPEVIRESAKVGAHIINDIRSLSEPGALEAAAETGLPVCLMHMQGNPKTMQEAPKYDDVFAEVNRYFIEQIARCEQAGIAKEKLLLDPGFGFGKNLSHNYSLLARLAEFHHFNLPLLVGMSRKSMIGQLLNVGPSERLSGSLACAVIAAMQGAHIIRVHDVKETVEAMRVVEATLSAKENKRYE
Procedure, shortened: (§2)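 Partially purified synthase from E. coli B. The assay used [14C]carboxy-p-aminobenzoic acid as substrate. Paper chromatography separated radiolabelled dihydropteroate from unreacted substrate. Results were given as the micromolar concentration giving 50% inhibition, or as percent inhibition at a stated concentration.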

[2] = target: T2, Dihydropteroate synthase (Escherichia coli K-12) (UniProt P0AC13); assay: Kinetic constant for synthase inhibition
T2 sequence (whole entry): T1 sequence (P0AC13 whole entry)
Procedure, shortened: (§3)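 Kinetic runs varied either the pterin substrate or PABA across inhibitor levels. Velocity was nmol dihydropteroate formed in a 12-min incubation at 37 °C, plotted as double reciprocals. Data were computer-fitted to competitive or noncompetitive inhibition models and statistically tested for fit to each model.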

[3] = target: T2, Dihydropteroate synthase (Escherichia coli K-12); assay: as §1; set-up: concentration or dose not given beside the values; conditions: concentration not given here; procedure, shortened: as §2
[4] = target: T1, Dihydropteroate synthase; assay: Inhibitory activity against binding of para-aminobenzoic acid to synthase; conditions: read-out: I50; procedure, shortened: as §3
[5] = target: T2, Dihydropteroate synthase (Escherichia coli K-12); assay: In vitro percent inhibition of dihydropteroate synthase from Escherichia coli at 20 uM; procedure, shortened: as §2

Structure (SMILES) | IC50 [1] | other results
Cc1cc(NS(=O)(=O)c2ccc(N)cc2)no1 [SULFAMETHOXAZOLE] | 4.7 µM | 
N#Cc1c(O)nc(N)nc1NCCCCc1ccccc1 | 290 µM | 
CNc1cc(O)nc(N)n1 | > 110 µM | inhibition [3]: < 10%
Nc1nc(O)c(N=O)c(NCCCO)n1 | 35 µM | 
CNc1nc(N)nc(O)c1C=O | > 300 µM | inhibition [3]: < 10%
CNc1nc(N)nc(O)c1N=O | 1.6 µM | Kis [2]: 0.085 µM
Nc1nc(O)c(N=O)c(Nc2ccccc2)n1 | > 100 µM | inhibition [3]: < 10%
Nc1ccc(S(=O)(=O)Nc2nccs2)cc1 [SULFATHIAZOLE] | 2.5 µM | 
Nc1nccc(O)n1 | > 500 µM | inhibition [3]: < 10%
CCNc1nc(N)nc(O)c1N=O | 11 µM | 
CCN(CC)c1nc(N)nc(O)c1N=O | 197 µM | 
Nc1nc(O)c(N=O)c(O)n1 | > 200 µM | inhibition [3]: < 10%
CSc1nc(N)nc(O)c1N=O |  | inhibition [5]: 17%
Nc1nc(N)c(N=O)c(=O)[nH]1 | 5.8 µM | 
CNc1nc(N)[nH]c(=O)c1[N+](=O)[O-] | 2.8 µM | 
CC(C)Nc1nc(N)nc(O)c1N=O | 208 µM | 

Now from value to molecule, other results behind:

IC50 [1] | Structure (SMILES) | other results
21 µM | Nc1nc(O)c([N+](=O)[O-])c(NCCCCc2ccccc2)n1 | 
3.7 µM | Nc1nc(O)c(N=O)c(NCCCOc2ccccc2)n1 | Kis [2]: 0.69 µM
12.9 µM | Nc1nc(O)c(N=O)c(NCc2ccccc2)n1 | 
4.2 µM | Nc1nc(O)c(N=O)c(NCCc2ccccc2)n1 | 
> 100 µM | Nc1nc(O)c(C=O)c(NCCCCc2ccccc2)n1 | inhibition [3]: < 10%
18 µM | Nc1nc(O)c(N=O)c(NCCCS(=O)(=O)c2ccccc2)n1 | 
7.8 µM | Nc1nc(O)c(N=O)c(NCCCc2ccccc2)n1 | 
5.9 µM | Nc1nc(O)c(N=O)c(NCCCCCc2ccccc2)n1 | 
2.5 µM | Nc1nc(O)c(N=O)c(NCCCCc2ccccc2)n1 | 
1.4 µM | Nc1nc(O)c(N=O)c(NCCCCCCCc2ccccc2)n1 | IC50 [4]: 1.4 µM
9 µM | Nc1nc(O)c(N=O)c(NCCCCCCc2ccccc2)n1 | 
